Article PMC9299227 (Diabetes, Obesity & Metabolism, 2021)

Assays:
[1] = system: Japanese participants with type 2 diabetes; test: Meal intake and subjective appetite sensation; type: in vivo, human
Procedure, shortened: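 Once-weekly SC test compound (5, 10 or 15 mg groups, escalated) or placebo into the abdominal wall for 8 weeks. Standardized lunch and dinner are given and intake is recorded. Hunger, fullness, satiety and prospective food consumption are rated on a 100-mm VAS before and 4-5 h after the meal. Overall score is the mean of satiety, fullness, (100 − prospective consumption) and (100 − hunger).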

[2] = system: Japanese participants with type 2 diabetes; test: HbA1c, change from baseline versus placebo; type: in vivo, human; conditions: for HbA1c, LS mean decrease from baseline versus placebo: P < .0001
Procedure, shortened: (§1)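 Randomized, participant- and investigator-blind, placebo-controlled trial. Adults aged 20-70 with T2D for ≥1 year and BMI 20-35 kg/m2; metformin or DPP-4 inhibitor withdrawn ≥28 days before dosing. Once-weekly SC abdominal-wall injections for 8 weeks, rotating four sites. Escalation: 5 mg fixed; 2.5→5→10 mg; 5→10→15 mg. Change from baseline by mixed-effects model (regimen fixed, participant random, day and regimen-by-day terms); LS means, 95% CI, P<.05.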

[3] = Plasma tirzepatide pharmacokinetics, non-compartmental analysis; type: in vivo; conditions: human, sc, 5 mg
Procedure, shortened: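 Noncompartmental PK on plasma drug levels after weekly SC abdominal dosing at 5 mg for weeks 1-8. Sampling spanned one 168-h interval after the day 1 dose and up to 840 h after the last dose on day 50. Steady-state CL/F and Vz/F were estimated as extravascular parameters and summarized descriptively by dose level.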

[4] = system: Japanese participants with type 2 diabetes; test: Serum lipids; type: in vivo, human
[5] = system: Japanese participants with type 2 diabetes; test: Fasting plasma glucose, change from baseline versus placebo; type: in vivo, human; conditions: P < .0001
Procedure, shortened: as §1

[6] = system: participants with T2D; conditions: 26 weeks, cited from earlier work
[7] = system: Japanese participants with type 2 diabetes; test: Body weight, change from baseline versus placebo; type: in vivo, human; conditions: P < .0001
Procedure, shortened: as §1

[8] = system: Japanese participants with type 2 diabetes; test: Safety and tolerability; type: in vivo, human
[9] = system: Japanese participants with type 2 diabetes; test: Seven-point self-monitored plasma glucose; type: in vivo, human; conditions: week 2 to week 8, all doses of tirzepatide
Procedure, shortened: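 Patients with T2D receive weekly SC injections of test compound (escalating to 5, 10 or 15 mg) or placebo into the abdominal wall for 8 weeks. Plasma glucose is self-monitored at seven time points across the day and profiled as an arithmetic mean at day 57. Change from baseline is analysed by mixed-effects model (regimen fixed, participant random) as LS means with 95% CI.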

[10] = 5-mg group (5 mg weeks 1-8), SC once weekly, 8 weeks, N = 11
[11] = 10-mg group (2.5 mg weeks 1-2, 5 mg weeks 3-4, 10 mg weeks 5-8), SC once weekly, N = 12
[12] = 15-mg group (5 mg weeks 1-2, 10 mg weeks 3-6, 15 mg weeks 7-8), SC once weekly, N = 16

CC[C@H](C)[C@H](NC(=O)[C@H](CC(C)C)NC(=O)[C@H](Cc1c[nH]c2ccccc12)NC(=O)[C@H](CCC(N)=O)NC(=O)[C@@H](NC(=O)[C@H](Cc1ccccc1)NC(=O)[C@H](C)NC(=O)[C@H](CCCCNC(=O)COCCOCCNC(=O)COCCOCCNC(=O)CC[C@H](NC(=O)CCCCCCCCCCCCCCCCCCC(=O)O)C(=O)O)NC(=O)[C@H](CCC(N)=O)NC(=O)[C@H](C)NC(=O)[C@@H](NC(=O)[C@H](CCCCN)NC(=O)[C@H](CC(=O)O)NC(=O)[C@H](CC(C)C)NC(=O)C(C)(C)NC(=O)[C@@H](NC(=O)[C@H](CO)NC(=O)[C@H](Cc1ccc(O)cc1)NC(=O)[C@H](CC(=O)O)NC(=O)[C@H](CO)NC(=O)[C@@H](NC(=O)[C@H](Cc1ccccc1)NC(=O)[C@@H](NC(=O)CNC(=O)[C@H](CCC(=O)O)NC(=O)C(C)(C)NC(=O)[C@@H](N)Cc1ccc(O)cc1)[C@@H](C)O)[C@@H](C)O)[C@@H](C)CC)[C@@H](C)CC)C(C)C)C(=O)N[C@@H](C)C(=O)NCC(=O)NCC(=O)N1CCC[C@H]1C(=O)N[C@@H](CO)C(=O)N[C@@H](CO)C(=O)NCC(=O)N[C@@H](C)C(=O)N1CCC[C@H]1C(=O)N1CCC[C@H]1C(=O)N1CCC[C@H]1C(=O)N[C@@H](CO)C(N)=O [tirzepatide]
Overall appetite score ([1]; average of four VAS scores, among treatment groups (Figure S5)): overall appetite score was not different among the treatment groups | Hunger and fullness scores, visual analog scale, compared with placebo ([1]; lunch and dinner, all tirzepatide dose levels (Figure S5)): numerically decreased hunger and fullness scores | Percentage of meal intake compared with placebo ([1]; week 8, standardized meals (Figure S4)): dose‐dependent decrease in the percentage of meal intake compared with placebo | HbA1c, LS mean decreases from baseline versus placebo, across treatment groups ([2]; 8 weeks, 95% CI 1.2%-1.9%, P < .0001 for all treatment groups): up to 1.6% | HbA1c, LS mean decrease from baseline versus placebo ([2]; week 8, 5-mg group, 95% CI 0.8%-1.5%): 1.1% | HbA1c, LS mean decrease from baseline versus placebo ([2]; week 8, 10-mg group, 95% CI 0.9%-1.7%): 1.3% | HbA1c, LS mean decrease from baseline versus placebo ([2]; week 8, 15-mg group, 95% CI 1.2%-1.9%): 1.6% | Vd/F [3]: 5.27 L | Triglyceride postdose (week 8), mean (SD) ([4]; 5-mg group, predose (week 1) 204 (56) mg/dL): 161 (51) mg/dL | Triglyceride postdose (week 8), mean (SD) ([4]; 10-mg group, predose (week 1) 172 (71) mg/dL): 122 (38) mg/dL | Triglyceride postdose (week 8), mean (SD) ([4]; 15-mg group, predose (week 1) 173 (121) mg/dL): 122 (55) mg/dL | Fasting plasma glucose, LS mean decrease from baseline versus placebo (95% CI) ([5]; week 8, 5-mg group): 52.7 (35.9‐69.6) mg/dL | Fasting plasma glucose, LS mean decrease from baseline versus placebo (95% CI) ([5]; week 8, 10-mg group): 69.1 (52.3‐85.9) mg/dL | Fasting plasma glucose, LS mean decrease from baseline versus placebo (95% CI) ([5]; week 8, 15-mg group): 68.9 (53.2‐84.6) mg/dL | Body weight reduction ([6]; 5-, 10-, and 15-mg doses versus placebo): significant, dose‐dependent reductions in body weight for the 5‐, 10‐, and 15‐mg doses of tirzepatide versus placebo | HbA1c reduction ([6]; doses 1, 5, 10, and 15 mg, versus placebo): significant dose‐dependent reductions in HbA1c at all doses (1, 5, 10, and 15 mg) versus placebo | Body weight, LS mean decrease from baseline (95% CI) versus placebo ([7]; week 8, 5-mg group): 3.4 (2.0‐4.8) kg | Body weight, LS mean decrease from baseline (95% CI) versus placebo ([7]; week 8, 10-mg group): 5.0 (3.6‐6.5) kg | Body weight, LS mean decrease from baseline (95% CI) versus placebo ([7]; week 8, 15-mg group): 6.6 (5.3‐7.9) kg | Abdominal discomfort, treatment-emergent adverse event [8, 10]: 0 n (%) | Abdominal distension, treatment-emergent adverse event [8, 10]: 3 (27.3) n (%) | Blood triglycerides increased, treatment-emergent adverse event [8, 10]: 0 n (%) | Constipation, treatment-emergent adverse event [8, 10]: 0 n (%) | Decreased appetite, treatment-emergent adverse event [8, 10]: 5 (45.5) n (%) | Diarrhea, treatment-emergent adverse event [8, 10]: 0 n (%) | Dyspepsia, treatment-emergent adverse event [8, 10]: 0 n (%) | Headache, treatment-emergent adverse event [8, 10]: 0 n (%) | Lipase increased, treatment-emergent adverse event [8, 10]: 0 n (%) | Nausea, treatment-emergent adverse event [8, 10]: 1 (9.1) n (%) | Viral upper respiratory tract infection, treatment-emergent adverse event [8, 10]: 1 (9.1) n (%) | Vomiting, treatment-emergent adverse event [8, 10]: 1 (9.1) n (%) | White blood cell count increased, treatment-emergent adverse event [8, 10]: 1 (9.1) n (%) | Abdominal discomfort, treatment-emergent adverse event [8, 11]: 2 (16.7) n (%) | Abdominal distension, treatment-emergent adverse event [8, 11]: 1 (8.3) n (%) | Blood triglycerides increased, treatment-emergent adverse event [8, 11]: 0 n (%) | Constipation, treatment-emergent adverse event [8, 11]: 8 (66.7) n (%) | Decreased appetite, treatment-emergent adverse event [8, 11]: 6 (50.0) n (%) | Diarrhea, treatment-emergent adverse event [8, 11]: 3 (25.0) n (%) | Dyspepsia, treatment-emergent adverse event [8, 11]: 3 (25.0) n (%) | Headache, treatment-emergent adverse event [8, 11]: 3 (25.0) n (%) | Lipase increased, treatment-emergent adverse event [8, 11]: 1 (8.3) n (%) | Nausea, treatment-emergent adverse event [8, 11]: 0 n (%) | Vomiting, treatment-emergent adverse event [8, 11]: 1 (8.3) n (%) | White blood cell count increased, treatment-emergent adverse event [8, 11]: 0 n (%) | Abdominal discomfort, treatment-emergent adverse event [8, 12]: 4 (25.0) n (%) | Abdominal distension, treatment-emergent adverse event [8, 12]: 0 n (%) | Blood triglycerides increased, treatment-emergent adverse event [8, 12]: 1 (6.3) n (%) | Constipation, treatment-emergent adverse event [8, 12]: 8 (50.0) n (%) | Decreased appetite, treatment-emergent adverse event [8, 12]: 10 (62.5) n (%) | Diarrhea, treatment-emergent adverse event [8, 12]: 5 (31.3) n (%) | Dyspepsia, treatment-emergent adverse event [8, 12]: 0 n (%) | Headache, treatment-emergent adverse event [8, 12]: 1 (6.3) n (%) | Lipase increased, treatment-emergent adverse event [8, 12]: 2 (12.5) n (%) | Nausea, treatment-emergent adverse event [8, 12]: 2 (12.5) n (%) | Vomiting, treatment-emergent adverse event [8, 12]: 2 (12.5) n (%) | White blood cell count increased, treatment-emergent adverse event [8, 12]: 1 (6.3) n (%) | Tolerability ([8]; all tirzepatide doses (5-, 10-, 15-mg groups), SC once weekly, 8 weeks): all tirzepatide doses were well tolerated | Severe hypoglycemia or nocturnal hypoglycemia events ([8]; all treatment groups, 8 weeks): No severe hypoglycemia or nocturnal hypoglycemia events were reported | Injection-site or hypersensitivity AEs ([8]; all treatment groups, SC abdominal wall, 8 weeks): No injection‐site or hypersensitivity AEs were reported | Deaths or serious AEs ([8]; all treatment groups, SC once weekly, 8 weeks): No deaths or serious AEs occurred during the study | Systolic and diastolic blood pressure, mean predose ([8]; participants treated with tirzepatide (Figure S3)): no significant changes in blood pressure | Seven-point SMPG daily profile compared with placebo [9]: improved overall daily SMPG profiles compared with placebo
